From ChEMBL document CHEMBL1147085, “Metabolism and pharmacokinetics of a novel Src kinase inhibitor TG100435 ([7-(2,6-dichloro-phenyl)-5-methyl-benzo[1,2,4]triazin-3-yl]-[4-(2-pyrrolidin-1-yl-ethoxy)-phenyl]-amine) and its active N-oxide metabolite TG100855 …” (Drug Metab Dispos, 2007) come the findings set out here.

The nature of data set [1]: AUC (0 to infinity) in BALB/c mouse at 5 mg/kg, ip. The format is ADME, organism-based. Also on record: time infinity, dose 5 mg/kg, route intraperitoneal. The conditions noted are these: plasma. The method in brief: (§1)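 Male BALB/c mice (~25 g); fasted overnight for single p.o. dosing, not fasted for i.v. or i.p. dosing. Composite blood sampling, n=3 per time point: 5, 15, 30 min, 1, 3, 6, 24, 48 hr after i.v. dose; 0.5, 1, 3, 5, 8, 24, 30, 48 hr after p.o. or i.p. dose. Heparinized plasma, both parent and N-oxide measured by LC/MS/MS (MRM 494.2/98.1 and 510.2/98.1); non-compartmental analysis, AUC by linear trapezoidal rule.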

Data set [2] deals with Rattus norvegicus. Description: Volume of distribution in Sprague-Dawley rat at 5 mg/kg, ip. The format is ADME, organism-based. The conditions noted are these: in vivo. More on the design: dose 5 mg/kg, route intraperitoneal.
In data set [3] the target is Tyrosine-protein kinase Lyn (Homo sapiens, UniProt P07948). The data set can be described thus: Inhibition of Lyn by luminescence based kinase assay.
Chain of Tyrosine-protein kinase Lyn (P07948 whole entry): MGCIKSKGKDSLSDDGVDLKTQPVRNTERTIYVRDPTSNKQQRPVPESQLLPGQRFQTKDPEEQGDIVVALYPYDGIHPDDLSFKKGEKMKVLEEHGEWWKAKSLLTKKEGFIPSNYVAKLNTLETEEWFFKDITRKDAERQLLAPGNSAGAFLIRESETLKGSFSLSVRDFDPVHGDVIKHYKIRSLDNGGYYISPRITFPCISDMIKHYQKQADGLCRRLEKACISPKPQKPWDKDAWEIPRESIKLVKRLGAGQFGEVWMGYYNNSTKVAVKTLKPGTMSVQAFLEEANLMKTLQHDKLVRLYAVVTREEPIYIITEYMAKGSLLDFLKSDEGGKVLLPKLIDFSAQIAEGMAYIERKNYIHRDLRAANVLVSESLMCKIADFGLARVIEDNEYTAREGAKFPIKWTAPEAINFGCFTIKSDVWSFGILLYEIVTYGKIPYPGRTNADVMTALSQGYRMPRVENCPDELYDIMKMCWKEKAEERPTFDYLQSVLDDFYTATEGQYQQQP
Data set [4] can be described thus: AUC (0 to infinity) in BALB/c mouse at 25 mg/kg, po. The format is ADME, organism-based. More on the design: time infinity, dose 25 mg/kg, route oral. The following applies: plasma. The method in brief:
as §1

A short description of data set [5]: Half life in BALB/c mouse at 5 mg/kg, iv. More on the design: dose 5 mg/kg, route intravenous. The conditions noted are these: in vivo. The format is ADME, organism-based. The method in brief: as §1
Data set [6] can be described thus: Half life in Sprague-Dawley rat at 5 mg/kg, iv. The format is ADME, organism-based. Also on record: dose 5 mg/kg, route intravenous. The following applies: in vivo.
A short description of data set [7]: Tmax in BALB/c mouse at 25 mg/kg, po. More on the design: dose 25 mg/kg, route oral. The conditions noted are these: in vivo. The format is ADME, organism-based.
Data set [8] concerns Mus musculus. The data set can be described thus: AUC (0 to infinity) in BALB/c mouse assessed as AUC of ([7-(2,6-Dichloro-phenyl)-5-methyl-benzo[1,2,4]triazin-3-yl]-[4-(2-pyrrolidin-1-yl-ethoxy)-phenyl]-amine) at 5 mg/kg, ip. The format is ADME, organism-based, Plasma. More on the design: time infinity, dose 5 mg/kg, route intraperitoneal. The conditions noted are these: in vivo. A digest of the protocol: as §1

Data set [9] in a line: AUC (0 to infinity) in Sprague-Dawley rat at 5 mg/kg, ip. The format is ADME, organism-based. Also on record: time infinity, dose 5 mg/kg, route intraperitoneal. The conditions noted are these: plasma.
For data set [10], the system named is Rattus norvegicus. Description: AUC (0 to last) in Sprague-Dawley rat assessed as AUC of ([7-(2,6-Dichloro-phenyl)-5-methyl-benzo[1,2,4]triazin-3-yl]-[4-(2-pyrrolidin-1-yl-ethoxy)-phenyl]-amine) at 25 mg/kg, po. The following applies: in vivo.
Data set [11] has as its system Rattus norvegicus. The data set can be described thus: AUC (0 to infinity) in Sprague-Dawley rat assessed as AUC of ([7-(2,6-Dichloro-phenyl)-5-methyl-benzo[1,2,4]triazin-3-yl]-[4-(2-pyrrolidin-1-yl-ethoxy)-phenyl]-amine) at 5 mg/kg, ip. More on the design: time infinity, dose 5 mg/kg, route intraperitoneal. The format is ADME, organism-based, Plasma. The conditions noted are these: in vivo.

Data set [12] can be described thus: Drug level in BALB/c mouse plasma at 5 mg/kg, iv. The format is ADME, organism-based. More on the design: dose 5 mg/kg, route intravenous. The method in brief: as §1
Data set [13] in a line: Clearance in Sprague-Dawley rat at 5 mg/kg, ip. The conditions noted are these: in vivo. The format is ADME, organism-based. More on the design: dose 5 mg/kg, route intraperitoneal.
The test system of data set [14] is Mus musculus. The data set can be described thus: Volume of distribution in BALB/c mouse at 5 mg/kg, ip. More on the design: dose 5 mg/kg, route intraperitoneal. The format is ADME, organism-based. The conditions noted are these: in vivo. A digest of the protocol: as §1
Data set [15] in a line: Half life in BALB/c mouse at 5 mg/kg, ip. The following applies: in vivo. The format is ADME, organism-based. Also on record: dose 5 mg/kg, route intraperitoneal. The method in brief:
as §1

Data set [16] concerns Rattus norvegicus. The data set can be described thus: AUC (0 to infinity) in Sprague-Dawley rat assessed as AUC of ([7-(2,6-Dichloro-phenyl)-5-methyl-benzo[1,2,4]triazin-3-yl]-[4-(2-pyrrolidin-1-yl-ethoxy)-phenyl]-amine) at 25 mg/kg, po. The following applies: in vivo.
The test system of data set [17] is Mus musculus. Description: Maximal plasma concentration of TG100435 in BALB/C mice after 25 mg/kg oral dose of TG100855. The format is ADME, organism-based. More on the design: dose 25 mg/kg, route oral. The following applies: in vivo. A digest of the protocol:
as §1

The test system of data set [18] is Mus musculus. The data set can be described thus: Tmax in BALB/c mouse assessed as Tmax of ([7-(2,6-Dichloro-phenyl)-5-methyl-benzo[1,2,4]triazin-3-yl]-[4-(2-pyrrolidin-1-yl-ethoxy)-phenyl]-amine) at 25 mg/kg, po. The conditions noted are these: in vivo.
Data set [19] in a line: Drug level in Sprague-Dawley rat plasma at 5 mg/kg, iv. More on the design: dose 5 mg/kg, route intravenous. The format is ADME, organism-based.
In data set [20] the target is Tyrosine-protein kinase Lck (Homo sapiens, UniProt P06239). The data set can be described thus: Inhibition of Lck by luminescence based kinase assay.
Chain of Tyrosine-protein kinase Lck (P06239 whole entry): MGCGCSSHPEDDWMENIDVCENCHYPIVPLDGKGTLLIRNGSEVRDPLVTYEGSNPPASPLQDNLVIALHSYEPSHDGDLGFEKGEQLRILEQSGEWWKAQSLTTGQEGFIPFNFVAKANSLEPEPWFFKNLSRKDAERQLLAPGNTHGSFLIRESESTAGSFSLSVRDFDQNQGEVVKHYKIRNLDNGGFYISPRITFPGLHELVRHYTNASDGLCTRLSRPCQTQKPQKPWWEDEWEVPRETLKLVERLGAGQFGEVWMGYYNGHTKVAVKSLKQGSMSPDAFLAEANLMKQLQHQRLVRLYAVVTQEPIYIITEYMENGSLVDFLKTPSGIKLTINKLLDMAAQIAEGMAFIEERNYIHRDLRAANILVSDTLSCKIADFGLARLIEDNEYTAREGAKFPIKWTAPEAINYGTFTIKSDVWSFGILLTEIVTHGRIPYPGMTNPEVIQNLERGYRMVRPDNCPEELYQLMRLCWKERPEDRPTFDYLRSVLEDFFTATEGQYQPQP
Data set [21] in a line: AUC (0 to infinity) in BALB/c mouse at 5 mg/kg, iv. More on the design: time infinity, dose 5 mg/kg, route intravenous. The conditions noted are these: plasma. The format is ADME, organism-based. A digest of the protocol:
as §1

The next data set deals with T1, Ephrin type-B receptor 4 (Homo sapiens, UniProt P54760).
T1 sequence (P54760 whole entry): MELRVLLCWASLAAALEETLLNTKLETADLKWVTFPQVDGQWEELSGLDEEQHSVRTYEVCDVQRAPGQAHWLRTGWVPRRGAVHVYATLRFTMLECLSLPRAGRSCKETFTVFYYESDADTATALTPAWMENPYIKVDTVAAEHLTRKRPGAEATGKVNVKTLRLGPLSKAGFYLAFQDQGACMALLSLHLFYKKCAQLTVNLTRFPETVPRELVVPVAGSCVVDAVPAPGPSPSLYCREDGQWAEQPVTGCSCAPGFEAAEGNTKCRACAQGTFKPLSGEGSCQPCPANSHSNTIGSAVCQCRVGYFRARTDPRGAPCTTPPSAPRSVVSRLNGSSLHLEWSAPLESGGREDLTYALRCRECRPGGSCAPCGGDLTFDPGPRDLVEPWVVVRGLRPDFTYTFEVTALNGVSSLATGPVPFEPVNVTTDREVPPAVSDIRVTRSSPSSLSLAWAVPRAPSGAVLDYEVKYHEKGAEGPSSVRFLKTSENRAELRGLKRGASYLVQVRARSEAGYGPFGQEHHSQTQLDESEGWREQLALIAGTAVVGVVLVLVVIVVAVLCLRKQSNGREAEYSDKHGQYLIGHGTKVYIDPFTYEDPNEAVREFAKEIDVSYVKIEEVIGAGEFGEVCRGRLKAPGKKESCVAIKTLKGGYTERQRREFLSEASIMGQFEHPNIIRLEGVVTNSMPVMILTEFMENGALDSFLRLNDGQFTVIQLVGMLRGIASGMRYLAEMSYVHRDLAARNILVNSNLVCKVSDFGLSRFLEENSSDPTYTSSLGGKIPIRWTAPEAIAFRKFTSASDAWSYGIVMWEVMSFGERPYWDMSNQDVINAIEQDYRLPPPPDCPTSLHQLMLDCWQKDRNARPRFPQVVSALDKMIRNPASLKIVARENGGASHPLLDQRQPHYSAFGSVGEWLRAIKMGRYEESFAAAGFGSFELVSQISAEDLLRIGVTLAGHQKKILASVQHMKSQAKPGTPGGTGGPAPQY
The data set can be described thus: Inhibition of EphB4 by luminescence based kinase assay.

The subject of data set [22] is Rattus norvegicus. Description: Drug level in Sprague-Dawley rat plasma at 5 mg/kg, ip. The format is ADME, organism-based. Also on record: dose 5 mg/kg, route intraperitoneal. The conditions noted are these: in vivo.
Data set [23] in a line: Clearance in Sprague-Dawley rat at 5 mg/kg, iv. The format is ADME, organism-based. Also on record: dose 5 mg/kg, route intravenous. The following applies: in vivo.

As for `Cc1cc(-c2c(Cl)cccc2Cl)cc2nnc(Nc3ccc(OCC[N+]4([O-])CCCC4)cc3)nc12`, the AUC(0-inf) in [1] came out at 6520 ng·h/mL; in data set [4], 939 ng·h/mL; in data set [9], 4990 ng·h/mL; in [21], 5350 ng·h/mL. For the same compound, the Vd came out at 3.3 L/kg with Rattus norvegicus [2] and 2.6 L/kg with Mus musculus [14]. For the same compound, the Ki stood at 4.19 nM in data set [3], 11.7 nM in [20] and 7.27 nM at Ephrin type-B receptor 4. The half-life was 0.9 h in [5], 1.6 h in [6] and 2.8 h in [15]. The Tmax in data set [7] was found to be 1 h; in the data set with Mus musculus [18] it was 7 h. The AUC in the data set with Mus musculus [8] was 1400 ng·h/mL; in the data set on Rattus norvegicus [10], 881 ng·h/mL; with Rattus norvegicus [11] it was 498 ng·h/mL; in the data set on Rattus norvegicus [16] it was 906 ng·h/mL. In addition, the C0 in data set [12] came to 9030 ng/mL; in data set [19], 12200 ng/mL; in the data set with Rattus norvegicus [22], 1080 ng/mL. Moreover, the CL/F in data set [13] was determined as 17 mL/min/kg. In the data set on Mus musculus [17], the Cmax is 113 ng/mL. Moreover, the clearance in data set [23] was determined as 13.8 mL/min/kg.

A word on the AUC(0-inf): it is total exposure, with the tail of the curve extrapolated. The term Ki denotes a measure of affinity in units of concentration, obtained from inhibition or displacement. Broadly, the half-life is how long it takes for the measured level to halve. High values mean slow loss, low ones fast loss. One may read the Tmax as the time from dosing to the highest level. The term AUC denotes concentration integrated over time. By CL/F is commonly meant clearance divided by bioavailability, as obtained after extravascular dosing. What is called Cmax is the highest concentration seen after dosing. A word on the clearance: it is the volume of plasma or blood freed of the substance per unit of time. Lower therefore signals a low capacity for elimination.
